Data taken from ChEMBL document CHEMBL3421574, “Discovery of Potent Inhibitors of Schistosoma mansoni NAD⁺ Catabolizing Enzyme” (J Med Chem, 2015).
Calls of active or inactive are those of the source. The calls are words filed in the database; no cut-off is given here.

Key:
[1] = Inhibition of recombinant Schistosoma mansoni NACE using 1, N6-etheno NAD+ as substrate by fluorometric analysis
Procedure, shortened: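 Continuous fluorometric read of recombinant SmNACE turning over ε-NAD+ to ε-ADP-ribose (ex 310 nm, em 410 nm), at 37 °C in 10 mM potassium phosphate pH 7.4 with 0.05% (w/v) emulphogen. Initial rates are taken at 6 inhibitor concentrations. IC50 comes from non-linear regression of residual activity against log[inhibitor]. Values are means of three independent determinations.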

[2] = target: T1, ADP-ribosyl cyclase/cyclic ADP-ribose hydrolase 1 (Homo sapiens, UniProt P28907); assay: Inhibition of human CD38 by HPLC analysis
T1 sequence (P28907 whole entry): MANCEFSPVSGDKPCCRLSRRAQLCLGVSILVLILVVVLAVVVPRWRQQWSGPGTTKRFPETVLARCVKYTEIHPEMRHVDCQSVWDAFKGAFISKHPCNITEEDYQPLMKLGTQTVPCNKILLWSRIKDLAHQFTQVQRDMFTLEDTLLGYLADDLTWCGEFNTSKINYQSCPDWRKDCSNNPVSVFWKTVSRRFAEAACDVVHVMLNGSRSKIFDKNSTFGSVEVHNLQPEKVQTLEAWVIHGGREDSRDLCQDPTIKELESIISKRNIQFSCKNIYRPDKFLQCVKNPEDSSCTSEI

[3] = target: ADP-ribosyl cyclase/cyclic ADP-ribose hydrolase 1 (Homo sapiens) (UniProt P28907); assay: Inhibition of human CD38 at 100 uM by HPLC analysis relative to control
Procedure, shortened: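 Human CD38 with inhibitor at 100 µM, given as percent inhibition. Enzyme activity is measured by HPLC at 20 µM NAD+: isocratic C18 separation (10 mM ammonium phosphate pH 5.5, 1.2% (v/v) acetonitrile, 1 mL/min) with detection at 260 nm, plus radiodetection when [14C]NAD+ is added.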

[4] = Selectivity ratio of IC50 for human CD38 to IC50 for recombinant Schistosoma mansoni NACE
[5] = system: Schistosoma mansoni; assay: Competitive inhibition of recombinant Schistosoma mansoni NACE by Dixon plot analysis in presence of 1, N6-etheno NAD+
Procedure, shortened: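 Recombinant SmNACE with ε-NAD+ in 10 mM potassium phosphate pH 7.4, 0.05% (w/v) emulphogen, 37 °C. Initial rates are followed fluorometrically as ε-ADP-ribose appears (ex 310 nm, em 410 nm). Three fixed inhibitor concentrations are each combined with ε-NAD+ at 20, 50 and 100 µM, and 1/v is plotted against [I] (Dixon) to assign the inhibition type.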

[6] = system: Schistosoma mansoni; assay: Inhibition of recombinant Schistosoma mansoni NACE using 1, N6-etheno NAD+ as substrate at 100 uM by fluorometric analysis relative to control
Procedure, shortened: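 Single-point screen at 100 µM inhibitor against recombinant SmNACE with ε-NAD+ substrate. Initial-rate fluorescence of ε-ADP-ribose is read (ex 310 nm, em 410 nm) at 37 °C in 10 mM potassium phosphate pH 7.4 with 0.05% (w/v) emulphogen, and expressed as percent inhibition.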

[7] = system: Schistosoma mansoni; assay: Inhibition of recombinant Schistosoma mansoni NACE using NAD+ as substrate at 100 uM by HPLC analysis relative to control
Procedure, shortened: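 HPLC assay for recombinant SmNACE at 20 µM NAD+ substrate, used where compounds fluoresce on their own. Inhibitor is tested at 100 µM. Products are separated isocratically on a C18 column (10 mM ammonium phosphate pH 5.5, 1.2% (v/v) acetonitrile, 1 mL/min) and detected at 260 nm. In some runs [adenosine-U-14C]NAD+ is added with radiodetection.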

inhibition [3] [%]	IC50 ([1]; read-out: IC50) [µM]	Compound	other results
0	0.045	COc1ccc(O)c(/C=N\NC(=O)c2ccoc2C)c1	Ratio IC50 [4]: > 1000
20	0.13	Cc1occc1C(=O)N/N=C\c1ccccc1O	Inhibition type (Dixon plot) [5]: Active; Ratio IC50 [4]: > 1000; IC50 [2]: 430 µM
0	59	Cc1cccc(/C=N\NC(=O)c2ccoc2C)c1O	–
0	0.033	Cc1occc1C(=O)N/N=C\c1cc(Cl)ccc1O	Ratio IC50 [4]: > 1000
27.2	0.036	Cc1occc1C(=O)N/N=C\c1cccc(F)c1O	Inhibition type (Dixon plot) [5]: Active; IC50 [2]: 26 µM
–	105	Cc1occc1C(=O)N/N=C\c1cccc(C(C)(C)C)c1O	–
0	67	COc1ccccc1/C=N\NC(=O)c1ccoc1C	–
0	0.032	COc1ccc(/C=N\NC(=O)c2ccoc2C)c(O)c1	Ratio IC50 [4]: > 1000
0	8.7	Cc1occc1C(=O)N/N=C\c1cccc(O)c1O	–
66.7	0.15	Cc1occc1C(=O)N/N=C\c1cccc(Cl)c1O	IC50 [2]: 14 µM

Continued, compound first:

Compound	inhibition [3] [%]	IC50 ([1]; read-out: IC50) [µM]	other results
Cc1occc1C(=O)N(C)/N=C\c1ccccc1O	–	–	IC50 [1]: ND(Insoluble)
Cc1occc1C(=O)NNC(=O)c1ccccc1O	27.6	0.25	IC50 [2]: 120 µM
COc1cc(/C=N\NC(=O)c2ccoc2C)ccc1O	–	80	IC50 [2]: 103 µM
Cc1occc1C(=O)N/N=C\c1ccccc1	–	330	IC50 [2]: 296 µM
Cc1occc1C(=O)NCCc1ccccc1O	–	131	–
COc1cc(O)c(/C=N\NC(=O)c2ccoc2C)c(OC)c1	0	0.19	–
COc1ccc(-c2nnc(-c3ccoc3C)o2)c(O)c1	0	–	inhibition [6]: 0%
Cc1occc1C(=O)N/N=C\c1c(O)cc(Cl)cc1Cl	0	0.077	Ratio IC50 [4]: > 1000
COc1ccccc1CCNC(=O)c1ccoc1C	–	–	inhibition [6]: 0%
Cc1occc1C(=O)NNC(=O)c1cc(Cl)ccc1O	6.7	0.039	Inhibition type (Dixon plot) [5]: Active; Ratio IC50 [4]: > 1000
COc1ccccc1/C=N\N(C)C(=O)c1ccoc1C	–	513	–
O=C1c2c(O)cc(O)cc2OC(c2ccc(O)c(O)c2)C1O (racemic)	–	–	inhibition [6]: > 40%; inhibition [7]: > 40%
COc1ccc(C(=O)NNC(=O)c2ccoc2C)c(O)c1	6.7	0.074	Inhibition type (Dixon plot) [5]: Active; Ratio IC50 [4]: > 1000
Cc1occc1-c1nnc(-c2cc(Cl)ccc2O)o1	0	–	inhibition [6]: 0%
COc1ccccc1CNNC(=O)c1ccoc1C	0	11.6	–
Cc1cccc(C(=O)NNC(=O)c2ccoc2C)c1O	–	–	IC50 [1]: ND(Insoluble)
Cc1occc1C(=O)NNCc1ccccc1O	0	12.3	–
Cc1occc1C(=O)N/N=C\c1ccc(O)c(O)c1	–	88	Inhibition type (Dixon plot) [5]: Active; IC50 [2]: 109 µM
C/C(=N/NC(=O)c1ccoc1C)c1ccccc1O	–	–	IC50 [1]: ND(Insoluble)
Cc1occc1-c1nnc(-c2ccccc2O)o1	0	–	inhibition [6]: 0%
